Measured values taken from PMC4817271 (Journal of medicinal chemistry, 2015).

How the values were obtained:
[1] = target: rat mGlu2 (Rattus norvegicus, UniProt P31421); experiment: Calcium mobilization mGlu2 assay; assay type: cell-based; conditions: for IC50: average of n ≥ 3
Outline: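 Fluorescence calcium-mobilization read-out in a cell line stably co-expressing rat mGlu2 and the promiscuous G-protein Gα15. Test compound was applied up to 30 μM, and NAM activity was measured as inhibition of the glutamate response. Values are the average of n=3. LLE = pIC50 − cLogP, with cLogP calculated by software.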

[2] = Rat plasma protein binding; assay type: in vitro ADME
[3] = Intrinsic clearance in rat liver microsomes, predicted hepatic clearance; assay type: in vitro ADME
Outline: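 Test compound was incubated with rat liver microsomes to give intrinsic clearance (CLint), which was converted to predicted hepatic clearance. Compounds were binned against hepatic blood flow: low (<1/3), moderate (1/3 to 2/3) or high (>2/3).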

[4] = Protein binding in rat brain homogenates; assay type: in vitro ADME; conditions: brain homogenate
[5] = Rat iv cassette PK tissue distribution; assay type: in vivo; conditions: 0.2 mg/kg
Outline: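 Cassette dosing in rats: iv at 0.2 mg/kg per compound, as a solution in 8% EtOH, 30% PEG 400 and 62% DMSO (2 mg/mL total), n=2. Single time point brain and plasma sampling at 15 min after dose. Kp = total brain/total plasma; Kp,uu = (brain fu × total brain)/(plasma fu × total plasma).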

[6] = target: P-gp (MDR1) (Homo sapiens, UniProt P08183); experiment: Permeability in MDR1-MDCK cells; assay type: in vitro ADME; conditions: dog (MDCK cells), human MDR1 expressed
Chain of P-gp (MDR1) (P08183 whole entry): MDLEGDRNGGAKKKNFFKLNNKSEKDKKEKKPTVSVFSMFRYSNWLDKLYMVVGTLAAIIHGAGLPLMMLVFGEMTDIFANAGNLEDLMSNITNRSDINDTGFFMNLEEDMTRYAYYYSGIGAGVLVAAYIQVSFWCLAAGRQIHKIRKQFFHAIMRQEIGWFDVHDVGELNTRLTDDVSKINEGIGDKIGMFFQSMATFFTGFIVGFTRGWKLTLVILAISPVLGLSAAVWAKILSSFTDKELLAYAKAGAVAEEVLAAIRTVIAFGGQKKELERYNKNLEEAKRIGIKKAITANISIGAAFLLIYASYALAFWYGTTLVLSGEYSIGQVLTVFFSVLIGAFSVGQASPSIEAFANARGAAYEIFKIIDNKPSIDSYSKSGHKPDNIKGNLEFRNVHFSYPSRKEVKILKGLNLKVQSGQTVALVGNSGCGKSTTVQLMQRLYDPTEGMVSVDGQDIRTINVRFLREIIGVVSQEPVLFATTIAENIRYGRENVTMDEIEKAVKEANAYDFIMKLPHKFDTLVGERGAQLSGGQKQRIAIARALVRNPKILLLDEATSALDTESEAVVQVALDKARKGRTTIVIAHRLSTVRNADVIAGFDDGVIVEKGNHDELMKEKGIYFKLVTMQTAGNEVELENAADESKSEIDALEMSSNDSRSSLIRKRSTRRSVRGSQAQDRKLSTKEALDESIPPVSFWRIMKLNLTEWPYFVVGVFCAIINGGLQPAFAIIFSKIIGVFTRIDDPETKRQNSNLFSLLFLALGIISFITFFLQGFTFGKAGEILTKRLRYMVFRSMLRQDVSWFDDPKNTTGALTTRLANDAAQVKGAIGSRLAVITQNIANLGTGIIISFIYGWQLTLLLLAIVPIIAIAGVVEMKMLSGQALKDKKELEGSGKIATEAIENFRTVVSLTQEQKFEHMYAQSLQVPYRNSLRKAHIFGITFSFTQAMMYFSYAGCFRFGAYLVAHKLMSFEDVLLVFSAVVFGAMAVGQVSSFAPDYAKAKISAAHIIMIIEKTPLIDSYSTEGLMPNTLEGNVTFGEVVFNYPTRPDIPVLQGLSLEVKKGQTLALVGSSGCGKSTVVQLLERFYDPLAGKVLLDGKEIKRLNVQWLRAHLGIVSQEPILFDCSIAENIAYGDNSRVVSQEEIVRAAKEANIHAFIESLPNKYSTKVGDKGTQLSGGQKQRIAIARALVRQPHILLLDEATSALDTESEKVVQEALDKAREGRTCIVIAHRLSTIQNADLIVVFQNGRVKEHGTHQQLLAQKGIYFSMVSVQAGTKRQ

[7] = tested on: other members of the mGlu family; experiment: Fold-shift selectivity experiments versus other mGlus; assay type: cell-based; conditions: effect of 10 μM compound on orthosteric agonist CRC
[8] = target: T1, human M1 (Homo sapiens, UniProt P11229); experiment: Human M1 functional assay; assay type: cell-based; conditions: up to the highest concentration tested (30 μM)
T1 sequence (P11229 1-460): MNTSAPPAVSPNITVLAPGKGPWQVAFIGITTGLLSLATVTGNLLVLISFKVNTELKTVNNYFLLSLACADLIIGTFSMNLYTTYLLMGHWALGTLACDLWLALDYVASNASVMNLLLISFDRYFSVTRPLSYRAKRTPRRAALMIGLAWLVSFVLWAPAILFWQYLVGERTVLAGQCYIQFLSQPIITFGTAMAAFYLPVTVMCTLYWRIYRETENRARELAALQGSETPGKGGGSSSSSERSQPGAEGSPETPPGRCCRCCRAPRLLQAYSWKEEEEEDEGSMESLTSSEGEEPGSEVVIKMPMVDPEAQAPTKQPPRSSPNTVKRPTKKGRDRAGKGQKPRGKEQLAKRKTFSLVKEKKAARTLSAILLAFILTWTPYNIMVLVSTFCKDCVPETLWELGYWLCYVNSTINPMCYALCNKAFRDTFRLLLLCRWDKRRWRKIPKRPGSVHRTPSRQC

[9] = tested on: panel of 68 clinically relevant GPCRs, ion channels, kinases, and transporters; experiment: Radioligand binding assay panel; conditions: 10 μM; significant = more than 50% inhibition of radioligand binding
[10] = Rat IV PK; assay type: in vivo
Outline: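 Rats received test compound iv at 0.2 mg/kg as a solution in 9% EtOH, 38% PEG 400 and 53% DMSO (1 mg/mL dosing solution), n=2. Plasma time course gave half-life, plasma clearance and volume of distribution at steady state.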

[11] = Rat IP tissue distribution; assay type: in vivo
Outline: (§1)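 Single time point tissue distribution in mice or rats (n=2). Test compound was given ip at 30 mg/kg as a fine homogeneous suspension in 10% Tween-80 in water. Brain and plasma concentrations were taken 15 min after dosing. Kp = total brain/total plasma; Kp,uu = unbound brain (brain fu × total brain)/unbound plasma (plasma fu × total plasma).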

[12] = Mouse IP tissue distribution; assay type: in vivo
Outline: as §1

[13] = Mouse IP tissue distribution with P-gp inhibitor 109 pretreatment; assay type: in vivo
Outline: (§2)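 Mice were pretreated with the P-gp inhibitor elacridar at 20 mg/kg 1 h before the test compound. Test compound was given ip at 30 mg/kg as a fine homogeneous suspension in 10% Tween-80 in water (n=2). Brain and plasma were sampled 15 min after dosing. Kp = total brain/total plasma; Kp,uu = (brain fu × total brain)/(plasma fu × total plasma).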

[14] = tested on: P-gp; experiment: as above; assay type: in vivo; conditions: mouse, brain, ip, with 109 (elacridar), 20 mg/kg, dosed 1 h before compound 58
Outline: as §2

[15] = Mouse plasma protein binding; assay type: in vitro ADME
[16] = Protein binding in mouse brain homogenates; assay type: in vitro ADME; conditions: brain homogenate
[17] = rat ip 30 mg/kg, 15 min after dose
[18] = mouse ip 30 mg/kg, 15 min after dose
[19] = mouse ip 30 mg/kg, 15 min after dose, 109 dosed 1 h prior at 20 mg/kg

Chain of rat mGlu2 (P31421 19-872): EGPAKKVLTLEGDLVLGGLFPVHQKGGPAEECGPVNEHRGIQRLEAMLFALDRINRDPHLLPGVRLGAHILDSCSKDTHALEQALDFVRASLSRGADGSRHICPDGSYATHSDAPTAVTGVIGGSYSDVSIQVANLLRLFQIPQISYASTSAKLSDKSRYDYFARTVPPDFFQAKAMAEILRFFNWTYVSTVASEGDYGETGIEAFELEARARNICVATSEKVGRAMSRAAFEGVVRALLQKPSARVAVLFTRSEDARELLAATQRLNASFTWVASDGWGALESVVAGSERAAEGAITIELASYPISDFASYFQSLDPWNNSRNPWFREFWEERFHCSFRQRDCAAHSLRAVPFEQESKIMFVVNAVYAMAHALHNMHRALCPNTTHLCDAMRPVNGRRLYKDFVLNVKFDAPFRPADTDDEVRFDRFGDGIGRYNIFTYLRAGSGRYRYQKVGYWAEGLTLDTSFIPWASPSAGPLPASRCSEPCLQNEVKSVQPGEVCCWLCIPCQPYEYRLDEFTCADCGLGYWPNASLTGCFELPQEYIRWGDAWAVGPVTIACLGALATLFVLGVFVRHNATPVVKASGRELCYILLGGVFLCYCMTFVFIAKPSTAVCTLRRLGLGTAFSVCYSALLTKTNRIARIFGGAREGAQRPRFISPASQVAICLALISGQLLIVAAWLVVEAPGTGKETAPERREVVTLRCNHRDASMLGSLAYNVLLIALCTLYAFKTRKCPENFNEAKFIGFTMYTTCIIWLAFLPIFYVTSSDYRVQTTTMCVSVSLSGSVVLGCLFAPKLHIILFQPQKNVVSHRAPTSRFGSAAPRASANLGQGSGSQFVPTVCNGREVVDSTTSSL

LLE ([1]; LLE = pIC50 – cLogP): 3.59
% Glu max ± SEM ([1]; amplitude of response in presence of 30 μM test compound as percentage of maximal response (100 μM glutamate)): 1.48 ± 0.29%
IC50 ([1]; mGlu2 IC50, calcium mobilization): 207 nM
IC50 ([1]; mGlu2 pIC50 ± SEM, calcium mobilization): 204 nM
unbound in rat plasma [2]: approximately 30%
fraction unbound ([2]; rat, plasma): 0.306
predicted hepatic clearance group ([3]; binned from CLint in rat liver microsomes): low–moderate
rat CLhep ([3]; predicted hepatic clearance based on CLint in rat liver microsomes): 24.5 mL/min/kg
fraction unbound [4]: 0.191
fraction unbound ([4]; mouse): 0.25 to 0.3
Kp at 0.25 h ([5]; brain): 0.32
Kp uu at 0.25 h ([5]; brain): 0.23
concentration at 15 min ([5]; brain): 18 nM
concentration at 15 min ([5]; plasma): 56.9 nM
Papp A→B [6]: 1.54 ×10⁻⁶ cm/s
Papp B→A [6]: 79.7 ×10⁻⁶ cm/s
efflux ratio [6]: 52
human M1 activity [8]: no activity
clearance in vivo ([10]; rat iv time course study): high clearance
Vd ([10]; rat, plasma, iv, 0.2 mg/kg): 13.3 L/kg
clearance ([10]; rat, plasma, iv, 0.2 mg/kg): 75.8 mL/min/kg
half-life ([10]; rat, plasma, iv, 0.2 mg/kg, half-life, rat iv time course study): ~2 h
half-life ([10]; rat, plasma, iv, 0.2 mg/kg, t1/2, rat iv 0.2 mg/kg): 2.35 h
brain concentration [11, 17]: 760 nM
plasma concentration [11, 17]: 3900 nM
Kp at 0.25 h ([11]; rat, brain, ip, 30 mg/kg): 0.2
Kp uu at 0.25 h ([11]; rat, brain, ip, 30 mg/kg): 0.12
concentration at 15 min ([11]; rat, brain, ip, 30 mg/kg, unbound brain concentration, rat ip 30 mg/kg): 145 nM
brain concentration [12, 18]: 716 nm
plasma concentration [12, 18]: 1820 nm
Kp at 0.25 h ([12]; mouse, brain, ip, 30 mg/kg): 0.39
Kp uu at 0.25 h ([12]; mouse, brain, ip, 30 mg/kg): 0.32
concentration at 15 min ([12]; mouse, brain, ip, 30 mg/kg, brain concentration, mouse ip 30 mg/kg): 716 nM
concentration at 15 min ([12]; mouse, brain, ip, 30 mg/kg, unbound brain concentration, mouse ip 30 mg/kg): 184 nM
unbound brain exposure relative to mGlu2 IC50 ([13]; 30 mg/kg ip with P-gp inhibitor pretreatment): more than 5 fold
increase of exposure in the brain after pretreatment with 109 (elacridar) ([13]; mouse ip 30 mg/kg): more than 6 fold
brain concentration [13, 19]: 4580 nm
plasma concentration [13, 19]: 2160 nm
Kp at 15 min [14]: 2.1
Kp uu at 15 min [14]: 1.7
fraction unbound [15]: 0.315
fraction unbound [16]: 0.257
Compound: C[C@@H]1CN(Cc2ccc3c(c2)c(=O)c(C(N)=O)cn3-c2ccc(F)cc2)C[C@H](C)O1 [Compound 58, 6-((cis-2,6-Dimethylmorpholino)methyl)-1-(4-fluorophenyl)-4-oxo-1,4-dihydroquinoline-3-carboxamide]
activity at the other mGlus [7]: no activity
ancillary pharmacology, radioligand binding panel responses [9]: no significant responses
